Data published in ChEMBL document CHEMBL3992520, “Development of the First Two-Pore Domain Potassium Channel TWIK-Related K+ Channel 1-Selective Agonist Possessing in Vivo Antinociceptive Activity” (J Med Chem, 2017).

Legend:
[1] = target: T1, Potassium channel subfamily K member 2 (Homo sapiens) (UniProt O95069); assay: Agonist activity at human TREK1 expressed in xenopus oocytes assessed as increase in K+ current at 20 uM measured at 0 mV by double microelectrode method relative to control; format: cell-based
T1 sequence (whole entry): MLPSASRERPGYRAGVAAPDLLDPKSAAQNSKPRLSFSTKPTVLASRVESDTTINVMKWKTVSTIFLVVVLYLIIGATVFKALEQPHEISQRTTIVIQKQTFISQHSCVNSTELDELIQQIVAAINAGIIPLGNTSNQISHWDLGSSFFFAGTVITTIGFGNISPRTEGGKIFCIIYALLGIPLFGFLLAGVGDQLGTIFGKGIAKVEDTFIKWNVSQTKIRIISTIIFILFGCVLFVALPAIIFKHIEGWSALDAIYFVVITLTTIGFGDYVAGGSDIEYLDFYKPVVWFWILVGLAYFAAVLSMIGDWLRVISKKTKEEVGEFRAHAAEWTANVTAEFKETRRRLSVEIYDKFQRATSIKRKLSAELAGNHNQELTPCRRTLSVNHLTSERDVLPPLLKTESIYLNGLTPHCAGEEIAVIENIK

Mus musculus [2] = assay: Antinociceptive activity in CD1 mouse assessed as inhibition of acetic acid-induced writhes at 10 mg/kg, sc pretreated for 15 mins followed by acetic acid challenge measured within 20 mins relative to control; format: functional
In short: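 Male CD1 mice (20-25 g), n=8 per group, dosed at 10 mg/kg s.c. or with vehicle (5% Tween 80 in 0.9% saline). Dosing was 15 min before i.p. 0.6% acetic acid (10 mL/kg). Abdominal writhes were counted for 20 min. Effect = (mean control writhes − mean test writhes)/mean control writhes ×100.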

[3] = target: T1, Potassium channel subfamily K member 2 (Homo sapiens); assay: Agonist activity at human TREK1 expressed in HEK293 cells assessed as increase in K+ current at 100 uM measured at +60 mV by whole-cell patch clamp method relative to control; format: cell-based
In short: (§1)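 Human TREK-1 (kcnk2) in pIRES2-eGFP was stably expressed in HEK-293 cells under G418 selection, and cells were used 4–48 h after plating. Bath (mM): 140 NaCl, 10 TEA-Cl, 5 KCl, 3 MgCl2, 1 CaCl2, 10 HEPES, pH 7.4. Pipette (mM): 155 KCl, 3 MgCl2, 5 EGTA, 10 HEPES, pH 7.2. Holding was −80 mV, with a step to −100 mV then a 400 ms ramp to +60 mV every 5 s. Read-out was the ratio Imax/I0 taken from I/V curves. Stocks were 20 mM in DMSO.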

Mus musculus [4] = assay: Antinociceptive activity in CD1 mouse assessed as increase in thermal-stimulus induced paw withdrawal latency at 60 mg/kg, sc measured after 30 mins by hot plate method relative to control; format: functional
In short: (§2)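 Male CD1 mice (20-25 g), n=8 per group, given 60 mg/kg s.c. After 5 min acclimatization on a plate at room temperature, mice were placed on a 52 °C hotplate. Latency to forepaw or hindpaw licking or hindpaw flicking was recorded, with a 30 s cut-off. Latency was taken after two consecutive stable baselines, then 30 and 45 min post-dose. Effect = (postdrug − predrug latency)/predrug latency ×100.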

Mus musculus [5] = assay: Antinociceptive activity in CD1 mouse assessed as increase in thermal-stimulus induced paw withdrawal latency at 60 mg/kg, sc measured after 45 mins by hot plate method relative to control; format: functional; in short: as §2
Mus musculus [6] = assay: Antinociceptive activity in wild-type C57Bl/6J mouse assessed as increase in thermal-stimulus induced paw withdrawal latency at 60 mg/kg, sc measured after 30 mins by hot plate method relative to control; format: functional
In short: (§3)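 TREK-1−/− and wild-type C57Bl/6J littermates came from heterozygous crosses, n=7. Dose was 60 mg/kg s.c. The 52 °C hotplate measured paw-lick latency, 30 s cut-off, with baseline from two stable pre-dose latencies.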

Mus musculus [7] = assay: Antinociceptive activity in wild-type C57Bl/6J mouse assessed as increase in thermal-stimulus induced paw withdrawal latency at 60 mg/kg, sc measured after 45 mins by hot plate method relative to control; format: functional; in short: as §3
Mus musculus [8] = assay: Antinociceptive activity in TREK1 deficient C57Bl/6J mouse assessed as increase in thermal-stimulus induced paw withdrawal latency at 60 mg/kg, sc measured after 30 mins by hot plate method relative to control; format: functional; in short: as §3
Mus musculus [9] = assay: Antinociceptive activity in TREK1 deficient C57Bl/6J mouse assessed as increase in thermal-stimulus induced paw withdrawal latency at 60 mg/kg, sc measured after 45 mins by hot plate method relative to control; format: functional; in short: as §3
Mus musculus [10] = assay: In vivo activation of TREK1 in C57Bl/6J mouse assessed as increase in thermal-stimulus induced paw withdrawal latency at 60 mg/kg, sc measured after 30 mins by hot plate method relative to control; format: functional; in short: as §3
Mus musculus [11] = assay: In vivo activation of TREK1 in C57Bl/6J mouse assessed as increase in thermal-stimulus induced paw withdrawal latency at 60 mg/kg, sc measured after 45 mins by hot plate method relative to control; format: functional; in short: as §3
[12] = target: T1, Potassium channel subfamily K member 2 (Homo sapiens); assay: Agonist activity at human TREK1 expressed in HEK293 cells assessed as increase in K+ current at 20 uM measured at +60 mV by whole-cell patch clamp method relative to control; format: cell-based; in short: as §1

| SMILES | fold change (FC) [1] | inhibition in vivo at 10 mg/kg (Mus musculus [2]) [%] | fold change (FC) [3] | Activity (Mus musculus [4]) [%] | Activity (Mus musculus [5]) [%] | further results |
| --- | --- | --- | --- | --- | --- | --- |
| NC/C(=C\c1ccc(O)c(O)c1)C(=O)O | 2.87 | 50.1 |  |  |  |  |
| N#C/C(=C\c1ccccc1)C(=O)OC1CCCCC1 |  | 7.1 | 1.17 |  |  |  |
| N#C/C(=C\c1ccc(O)c(O)c1)C(=O)N1CCOCC1 |  | 40 | 3.8 | 28.7 | 16 |  |
| CCOC(=O)/C(C#N)=C/c1ccccc1 |  | 30.8 | 1.8 | 55.7 | 45.1 |  |
| N#C/C(=C\c1ccc(Cl)c(Cl)c1)C(=O)O | 1.62 | 7.5 |  |  |  |  |
| N#C/C(=C\c1cccc2ccccc12)C(=O)OC1CCCCC1 |  | 30.8 | 2.6 | 70.3 | 50.9 |  |
| Cc1ccc(/C=C(\C#N)C(=O)O)cc1C | 1.7 | -6.1 |  |  |  |  |
| CCOC(=O)/C(C#N)=C/c1ccc[nH]1 |  | 25.8 | 1.89 |  |  |  |
| N#C/C(=C\c1ccc(F)cc1)C(=O)O | 1.6 | 17.8 |  |  |  |  |
| CCOC(=O)/C(C#N)=C/c1c[nH]cn1 |  | 33 | 1.8 | 145.2 | 43.2 |  |
| CC(C)CCOC(=O)/C(C#N)=C/c1ccc(O)c(O)c1 |  | 27.2 | 4.07 |  |  |  |
| O=C(O)CCn1c2ccc(Cl)cc2c2cc(Cl)ccc21 |  |  | 8.56 | 77.4 | 36.6 |  |
| NC/C(=C\c1ccccc1)C(=O)O | 0.95 | -2.4 |  |  |  |  |
| CC(C)CCOC(=O)/C(C#N)=C/c1ccoc1 |  | 82.2 | 2.8 | 6.5 | 25.5 |  |
| O=C(O)C(=Cc1ccc(O)c(O)c1)C(=O)O | 1.76 | -2.8 |  |  |  |  |
| NC/C(=C\c1ccoc1)C(=O)O | 1.49 | -1.5 |  |  |  |  |
| CCOC(=O)/C(C#N)=C/c1cccc2ccccc12 |  | 44.7 | 1.59 | 93.2 | 67.5 | Activity (Mus musculus [6]): 17.4%; Activity (Mus musculus [7]): 31.1%; Activity (Mus musculus [8]): 18%; Activity (Mus musculus [9]): 34.4%; Activity (Mus musculus [10]): 0%; Activity (Mus musculus [11]): 0% |
| CCOC(=O)/C=C/c1ccc(O)c(O)c1 [ETHYL CAFFEATE] | 1.14 | 52.8 |  |  |  |  |
| O=C(O)/C(F)=C/c1ccc(O)c(O)c1 | 2.4 | -5.8 |  |  |  |  |
| O=C(O)C(=Cc1ccccc1)C(=O)O | 1.37 | 29.4 |  |  |  |  |
| CC(C)(C)OC(=O)/C(C#N)=C/c1ccoc1 |  | 81.8 |  | 20.8 | -1.3 | fold change (FC) [12]: 6.09 |
| N#C/C(=C\c1cc2ccccc2[nH]1)C(=O)NC1CCCCC1 |  | 45 | 1.52 | 67.5 | 35.4 |  |
| N#C/C(=C\c1ccccc1)C(=O)O | 1.29 | 43.1 |  |  |  |  |
